Laboratory results as given in ChEMBL document CHEMBL1129428 (J Med Chem, 1996).

Assays:
Rattus norvegicus [1] = experiment: Compound was tested for anticonvulsant activity after Oral Administration into Rats by using MES screen test after 2h,dose 12.5 mg/kg; number of rats out of four which were protected; assay type: functional
Method in brief: (§1)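 Rats received the compound orally. […] Rats were tested in the MES screen at 0.25, 0.5, 1, 2 and 4 h. Each value is the number of rats protected out of 4. The test followed NINDS procedures.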

Rattus norvegicus [2] = experiment: Compound was tested for anticonvulsant activity after Oral Administration into Rats by using MES screen test after 4h,dose 12.5 mg/kg; number of rats out of four which were protected; assay type: functional; method in brief: as §1
Rattus norvegicus [3] = experiment: Compound was tested for anticonvulsant activity after Oral Administration into rat by using MES screen test after 4 hr; assay type: functional
Method in brief: (§2)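 Rats dosed orally, typically at 50 mg/kg first, then mostly 12.5 mg/kg (some compounds at 30 mg/kg), and tested by maximal electroshock. Four rats per compound, scored at 0.25, 0.5, 1, 2 and 4 h as the number of rats protected out of 4.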

Rattus norvegicus [4] = experiment: Compound was tested for anticonvulsant activity after Oral Administration into Rats by using MES screen test after 1h,dose 12.5 mg/kg; number of rats out of four which were protected; assay type: functional; method in brief: as §1
[5] = Compound was tested for toxicity after intraperitoneal injection into mice by using neurotoxicity screen test after 4 hr; assay type: organism-based; details: mouse, in vivo, ip
Method in brief: (§3)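 Mice injected intraperitoneally at 30, 100 and 300 mg/kg and examined 0.5 and 4 h afterwards. Each entry is the minimum dose giving activity (MES protection, scPTZ protection, or rotorod failure for neurotoxicity) in half or more of the mice. Activity is called absent if nothing occurs at 300 mg/kg.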

Mus musculus [6] = experiment: Compound was tested for anticonvulsant activity after intraperitoneal injection into mice by using MES screen test after 4 hr; assay type: functional; details: ip; method in brief: as §3
Rattus norvegicus [7] = experiment: Compound was tested for anticonvulsant activity after Oral Administration into Rats by using MES screen test after 0.25h,dose 12.5 mg/kg; No activity was demonstarted; assay type: functional, organism-based; design: dose 12.5 mg/kg; method in brief: as §1
Mus musculus [8] = experiment: Anticonvulsant activity after intraperitoneal injection into mice by using MES screen test after 0.5 hr; assay type: functional
Mus musculus [9] = experiment: Anticonvulsant activity after intraperitoneal injection into mice by using scPTZ screen after 0.5 hr; assay type: functional
Mus musculus [10] = experiment: Anticonvulsant activity after intraperitoneal injection into mice measured in a maximal electroshock scree (MES) screen; assay type: functional
Rattus norvegicus [11] = experiment: Anticonvulsant activity after oral administration into rats; assay type: functional; design: concentration or dose not given beside the values
[12] = Protection index = TD50/ED50 (MES); details: mouse, in vivo; read-out: PI
Mus musculus [13] = experiment: Toxicity after intraperitoneal injection into mice by using toxicity screen test after 0.5 hr; assay type: organism-based; details: in vivo, ip; method in brief: as §3
Mus musculus [14] = experiment: Compound was tested for toxicity after intraperitoneal injection into mice by using toxicity screen test after 4 hr; assay type: organism-based; details: in vivo, ip; method in brief: as §3
[15] = Partition coefficient (logP); assay type: physicochemical; details: octanol/water
Method in brief: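 Partition between 1-octanol and buffer at pH 7.4, with solutions prepared in 1-octanol before buffer is added. Quantified by UV, using λmax and ε values measured in 1-octanol.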

[16] = Compound was tested for toxicity after oral administration in rat by using neurotoxicity screen test after 4 hr; assay type: organism-based; details: in vivo
Method in brief: (§4)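 Rat neurotoxicity after oral dosing, observed at 0.25, 0.5, 1, 2, 4, 6, 8 and 24 h (8 h omitted for one compound).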

Mus musculus [17] = experiment: Compound was tested for anticonvulsant activity after intraperitoneal injection into mice by using scPTZ screen test after 1 hr; assay type: functional; details: ip
Method in brief: (§5)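 Quantitative intraperitoneal mouse testing in the MES, scPTZ or rotorod neurotoxicity screens at the peak time given for each compound (0.25–2 h). ED50 or TD50 reported in mg/kg with 95% CI and slope (SE).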

Rattus norvegicus [18] = experiment: Compound was tested for anticonvulsant activity after Oral Administration into Rats by using MES screen test after 0.25h,dose 12.5 mg/kg; number of rats out of four which were protected; assay type: functional; method in brief: as §1
[19] = Compound was tested for toxicity after intraperitoneal injection into mice by using neurotoxicity screen test after 2 hr; assay type: organism-based; details: mouse, in vivo, ip; method in brief: as §5
Rattus norvegicus [20] = experiment: Compound was tested for anticonvulsant activity after Oral Administration into rat by using MES screen test after 2 hr; assay type: functional; method in brief: as §2
Mus musculus [21] = experiment: Compound was tested for anticonvulsant activity after intraperitoneal injection into mice by using MES screen test after 1 hr; assay type: functional; details: ip; method in brief: as §5
Rattus norvegicus [22] = experiment: Compound was tested for anticonvulsant activity after Oral Administration into Rats by using MES screen test after 1h,dose 30 mg/kg; number of rats out of four which were protected; assay type: functional; method in brief: as §1
[23] = Compound was tested for toxicity after intraperitoneal injection into mice by using neurotoxicity screen test after 1 hr; assay type: organism-based; details: mouse, in vivo, ip; method in brief: as §5
Rattus norvegicus [24] = experiment: Compound was tested for anticonvulsant activity after Oral Administration into Rats by using MES screen test after 4h,dose 30 mg/kg; number of rats out of four which were protected; assay type: functional; method in brief: as §1
Rattus norvegicus [25] = experiment: Compound was tested for anticonvulsant activity after Oral Administration into Rats by using MES screen test after 2h,dose 30 mg/kg; number of rats out of four which were protected; assay type: functional; method in brief: as §1
Mus musculus [26] = experiment: Anticonvulsant activity after intraperitoneal injection into mice by using MES screen test after 0.25 hr; assay type: functional
Mus musculus [27] = experiment: Compound was tested for anticonvulsant activity after intraperitoneal injection into mice by using scPTZ screen test after 0.25 hr; assay type: functional; details: ip; method in brief: as §5
Rattus norvegicus [28] = experiment: Compound was tested for anticonvulsant activity after Oral Administration into Rats by using MES screen test after 0.25h,dose 30 mg/kg; number of rats out of four which were protected; assay type: functional; method in brief: as §1
Rattus norvegicus [29] = experiment: Compound was tested for anticonvulsant activity after Oral Administration into Rats by using MES screen test after 0.5h,dose 30 mg/kg; number of rats out of four which were protected; assay type: functional; method in brief: as §1
[30] = Protection index = TD50/ED50; assay type: ADME; details: read-out: PI
Mus musculus [31] = experiment: Anticonvulsant activity after intraperitoneal injection into mice by using scPTZ screen test after 4 hr; assay type: functional
[32] = Compound was tested for toxicity after oral administration in rat by using neurotoxicity screen test after 0.25-24 hr; assay type: organism-based; details: in vivo; method in brief: as §4
Rattus norvegicus [33] = experiment: Compound was tested for anticonvulsant activity after Oral Administration into Rats by using MES screen test after 0.25h,dose 12.50 mg/kg; number of rats out of four which were protected; assay type: functional; details: dose 12.5 mg/kg; method in brief: as §1
Rattus norvegicus [34] = experiment: Compound was tested for anticonvulsant activity after Oral Administration into Rats by using MES screen test after 1h,dose 12.50 mg/kg; number of rats out of four which were protected; assay type: functional; details: dose 12.5 mg/kg; method in brief: as §1
Rattus norvegicus [35] = experiment: Compound was tested for anticonvulsant activity after Oral Administration into Rats by using MES screen test after 4h,dose 12.50 mg/kg; number of rats out of four which were protected; assay type: functional; details: dose 12.5 mg/kg; method in brief: as §1
Rattus norvegicus [36] = experiment: Compound was tested for anticonvulsant activity after Oral Administration into Rats by using MES screen test after 0.5h,dose 12.50 mg/kg; number of rats out of four which were protected; assay type: functional; details: dose 12.5 mg/kg; method in brief: as §1
Mus musculus [37] = experiment: Compound was tested for anticonvulsant activity after intraperitoneal injection into mice by using MES screen test after 0.5 hr; assay type: functional; details: ip; method in brief: as §3
Rattus norvegicus [38] = experiment: Compound was tested for anticonvulsant activity after Oral Administration into Rats by using MES screen test after 2h,dose 12.50 mg/kg; number of rats out of four which were protected; assay type: functional; details: dose 12.5 mg/kg; method in brief: as §1

logP [15] | Compound | Activity (Rattus norvegicus [1]) | Activity (Rattus norvegicus [2]) | ED50 (Rattus norvegicus [3]) | Activity (Rattus norvegicus [4]) | TD50 at 4 h [5] | ED50 (Mus musculus [6]) | Activity (Rattus norvegicus [7]) | Dose (Mus musculus [8]) | Dose (Mus musculus [9]) | Dose (Mus musculus [10]) | Activity (Rattus norvegicus [11]) | selectivity ratio [12] | Dose (Mus musculus [13]) | Dose (Mus musculus [14]) | ED50 (Mus musculus [17]) | TD50 at 1 h [23] | ED50 (Mus musculus [26]) | ED50 (Mus musculus [27]) | selectivity ratio [30] | other results
– | CC/C(=N/NC(N)=O)c1ccc(Oc2ccc(Br)cc2)cc1 | 4 | 4 | 4.39 mg/kg | 4 | 52.5 mg/kg | 6.71 mg/kg | No activity | 30 mg/kg | 100 mg/kg | 30 mg/kg | 2 | 7.82 | 300 mg/kg | 100 mg/kg | – | – | – | – | – | –
2.8 | NC(=O)N/N=C/c1ccc(Sc2ccc(F)cc2)cc1 | 4 | 4 | – | 4 | – | – | – | 30 mg/kg | 30 mg/kg | 30 mg/kg | 3 | – | 300 mg/kg | 100 mg/kg | > 120 mg/kg | – | – | – | – | TD50 at 4 h [16]: 183 mg/kg; Activity (Rattus norvegicus [18]): 1; TD50 at 2 h [19]: 88 mg/kg; ED50 (Rattus norvegicus [20]): 4.98 mg/kg; ED50 (Mus musculus [21]): 12.4 mg/kg
– | C/C(=N/NC(N)=O)c1ccc(Oc2ccccc2)cc1 | – | – | 9.73 mg/kg | – | – | – | – | 30 mg/kg | – | 100 mg/kg | – | 8.09 | 100 mg/kg | 100 mg/kg | – | 73.5 mg/kg | 9.08 mg/kg | 43.3 mg/kg | 1.7 | Activity (Rattus norvegicus [22]): 4; Activity (Rattus norvegicus [24]): 4; Activity (Rattus norvegicus [25]): 4; Activity (Rattus norvegicus [28]): 4; Activity (Rattus norvegicus [29]): 4
2.2 | NC(=O)N1c2ccccc2C=Cc2ccccc21 [CARBAMAZEPINE] | – | – | – | – | – | – | – | 30 mg/kg | 100 mg/kg | 100 mg/kg | – | – | 100 mg/kg | 300 mg/kg | – | – | 9.85 mg/kg | > 50 mg/kg | – | Dose (Mus musculus [31]): 300 mg/kg
– | CCC(C)c1ccc(Oc2ccc(/C=N\NC(N)=O)cc2)cc1 (stereo not drawn) | 3 | 4 | 3.21 mg/kg | 2 | 131 mg/kg | 13.4 mg/kg | No activity | 100 mg/kg | – | 30 mg/kg | 2 | – | 300 mg/kg | 100 mg/kg | 86.9 mg/kg | – | – | – | 1.51 | Dose (Mus musculus [31]): 100 mg/kg; TD50 [32]: > 322 mg/kg
– | NC(=O)N/N=C/c1ccc(Oc2cc(F)cc(F)c2)cc1 | – | – | – | – | – | – | – | 30 mg/kg | 100 mg/kg | 30 mg/kg | – | 5.58 | 300 mg/kg | 300 mg/kg | – | 68.8 mg/kg | – | – | – | Activity (Rattus norvegicus [33]): 1; Activity (Rattus norvegicus [34]): 4; Activity (Rattus norvegicus [35]): 4; Activity (Rattus norvegicus [36]): 3; ED50 (Mus musculus [37]): 12.3 mg/kg; Activity (Rattus norvegicus [38]): 4
